# Reference: ChEMBL document CHEMBL6092223, “Covalent Inhibitors of KEAP1 with Exquisite Selectivity” (J Med Chem, 2024)
# Calls of active or inactive are those of the source. No cut-off for these calls is given here.
# What was measured:
# [1] = In vivo activation of Nrf2 in male db/db mouse assessed as increase in NQO1 mRNA expression in kidney at 100 mg/kg, po administered via gavage and measured after 6 hrs relative to control; type: functional
# Summary of the method: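 Fed male db/db mice (8–10 weeks) dosed 100 mg/kg by oral gavage in 1% HEC. Kidney Nqo1 mRNA measured at 6 h or 24 h and expressed as % change versus vehicle-treated mice.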
# [2] = In vivo activation of Nrf2 in male db/db mouse assessed as increase in NQO1 mRNA expression in kidney at 100 mg/kg, po administered via gavage and measured after 24 hrs relative to control; type: functional
# [3] = target: Kelch-like ECH-associated protein 1 (Homo sapiens) (UniProt Q14145); assay: Binding affinity to human Keap1 BTB domain (48 to 213 residues) extracted from Escherichia coli BL21(DE3)-R3-pRARE2 cells assessed as adduct formation by intact mass spectrometry
# Sequence of Kelch-like ECH-associated protein 1 (Homo sapiens) (Q14145 whole entry, the tested form may be a part): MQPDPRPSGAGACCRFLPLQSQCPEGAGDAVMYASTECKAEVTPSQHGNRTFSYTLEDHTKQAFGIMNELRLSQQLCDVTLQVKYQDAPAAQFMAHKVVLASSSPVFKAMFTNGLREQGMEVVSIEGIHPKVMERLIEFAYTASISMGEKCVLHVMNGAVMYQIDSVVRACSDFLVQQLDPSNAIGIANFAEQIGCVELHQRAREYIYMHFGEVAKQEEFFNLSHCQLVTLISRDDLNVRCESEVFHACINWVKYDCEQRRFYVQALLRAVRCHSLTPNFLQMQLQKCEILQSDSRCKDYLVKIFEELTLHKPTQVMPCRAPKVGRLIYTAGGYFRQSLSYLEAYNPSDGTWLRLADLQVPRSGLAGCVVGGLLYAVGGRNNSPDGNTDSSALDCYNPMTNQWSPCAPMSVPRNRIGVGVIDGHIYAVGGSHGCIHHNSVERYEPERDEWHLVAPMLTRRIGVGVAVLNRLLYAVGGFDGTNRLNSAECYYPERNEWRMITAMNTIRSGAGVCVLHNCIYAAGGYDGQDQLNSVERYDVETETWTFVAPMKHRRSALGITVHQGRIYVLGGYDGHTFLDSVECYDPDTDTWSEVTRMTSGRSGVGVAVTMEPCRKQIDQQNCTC
# [4] = organism: Homo sapiens; assay: Binding affinity to human Keap1 BTB domain C151A mutant (48 to 213 residues) extracted from Escherichia coli BL21(DE3)-R3-pRARE2 cells assessed as adduct formation by intact mass spectrometry
# [5] = system: Fibroblast; assay: Effect on ARE signal response in Nrf2 knockout mouse embryonic fibroblast cells; type: functional, cell-based
# [6] = system: Mus musculus; assay: Induction of NQO1 mRNA expression in C57BI6 mouse kidney at 100 mg/kg measured after 24 hrs; type: functional, organism-based
# [7] = system: Mus musculus; assay: Induction of NQO1 mRNA expression in Nrf2-/- mouse kidney at 100 mg/kg measured after 24 hrs; type: functional, organism-based
# [8] = target: Kelch-like ECH-associated protein 1 (Homo sapiens) (UniProt Q14145); assay: Binding affinity to human Keap1 BTB domain (48 to 213 residues) extracted from Escherichia coli BL21(DE3)-R3-pRARE2 cells assessed as adduct formation at 100 uM by LC-MS analysis
# [9] = target: T1, Kelch-like protein 26 (Homo sapiens) (UniProt Q53HC5); assay: Binding affinity to human KLHL26 BTB domain (34 to 161 residues) extracted from Escherichia coli BL21(DE3)-R3-pRARE2 cells assessed as adduct formation at 100 uM by LC-MS analysis
# T1 sequence (whole entry): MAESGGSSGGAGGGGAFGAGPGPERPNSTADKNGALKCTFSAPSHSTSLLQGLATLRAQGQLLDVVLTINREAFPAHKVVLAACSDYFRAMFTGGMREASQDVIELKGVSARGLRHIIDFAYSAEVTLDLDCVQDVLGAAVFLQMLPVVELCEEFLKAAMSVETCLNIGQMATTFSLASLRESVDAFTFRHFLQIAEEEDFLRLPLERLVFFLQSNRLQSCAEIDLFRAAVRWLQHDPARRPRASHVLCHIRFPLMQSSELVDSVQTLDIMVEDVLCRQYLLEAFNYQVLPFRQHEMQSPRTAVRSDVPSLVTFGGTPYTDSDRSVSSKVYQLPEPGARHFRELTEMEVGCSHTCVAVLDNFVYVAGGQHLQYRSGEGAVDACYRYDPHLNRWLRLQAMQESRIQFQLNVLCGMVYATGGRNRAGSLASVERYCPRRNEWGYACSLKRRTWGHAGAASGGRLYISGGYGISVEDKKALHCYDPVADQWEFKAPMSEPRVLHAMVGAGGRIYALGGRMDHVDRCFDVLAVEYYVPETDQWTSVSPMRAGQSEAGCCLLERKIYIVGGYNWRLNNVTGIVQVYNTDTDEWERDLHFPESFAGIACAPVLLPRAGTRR
# [10] = target: T2, RNA-binding protein 12B (Homo sapiens) (UniProt Q8IXT5); assay: Binding affinity to RBM12B at C204 residue in human MDA-MB-231 cells at 1 uM incubated for 3 hrs in presence of IAA by proteome-wide scale isoTOP ABPP method; type: cell-based
# T2 sequence (whole entry): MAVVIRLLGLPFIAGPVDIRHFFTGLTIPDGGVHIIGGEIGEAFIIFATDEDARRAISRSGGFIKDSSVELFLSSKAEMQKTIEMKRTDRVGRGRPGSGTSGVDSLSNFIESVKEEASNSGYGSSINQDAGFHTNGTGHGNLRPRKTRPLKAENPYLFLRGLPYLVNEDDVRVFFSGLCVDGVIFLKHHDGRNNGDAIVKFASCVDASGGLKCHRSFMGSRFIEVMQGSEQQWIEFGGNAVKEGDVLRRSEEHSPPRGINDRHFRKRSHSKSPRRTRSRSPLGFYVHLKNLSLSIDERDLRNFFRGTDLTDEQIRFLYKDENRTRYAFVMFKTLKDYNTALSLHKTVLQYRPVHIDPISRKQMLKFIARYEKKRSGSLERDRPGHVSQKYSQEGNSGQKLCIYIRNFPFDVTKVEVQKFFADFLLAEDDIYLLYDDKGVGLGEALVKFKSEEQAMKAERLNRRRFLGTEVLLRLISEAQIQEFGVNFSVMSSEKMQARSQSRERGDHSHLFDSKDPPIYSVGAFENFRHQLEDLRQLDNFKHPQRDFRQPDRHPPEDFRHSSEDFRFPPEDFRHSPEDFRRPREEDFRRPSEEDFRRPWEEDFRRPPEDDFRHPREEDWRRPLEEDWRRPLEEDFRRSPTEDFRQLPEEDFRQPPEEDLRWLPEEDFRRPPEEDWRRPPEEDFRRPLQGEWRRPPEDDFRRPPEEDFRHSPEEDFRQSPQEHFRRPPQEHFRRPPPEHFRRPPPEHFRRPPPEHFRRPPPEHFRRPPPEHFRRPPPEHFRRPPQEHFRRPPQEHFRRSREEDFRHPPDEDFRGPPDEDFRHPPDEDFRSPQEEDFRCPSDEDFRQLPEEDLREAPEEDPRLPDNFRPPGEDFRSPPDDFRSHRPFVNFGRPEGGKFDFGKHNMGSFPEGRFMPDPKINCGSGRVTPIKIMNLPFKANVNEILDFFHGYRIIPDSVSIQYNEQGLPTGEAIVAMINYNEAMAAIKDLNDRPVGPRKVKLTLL
# Summary of the method: (§1)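 Live MDA-MB-231 cells treated 3 h with compound at 1 μM, or with DMSO vehicle. 100 μM iodoacetamide-alkyne then added as a clickable cysteine-reactive probe. Cysteine competition read by isoTOP ABPP; competed peptides called at ratio R > 4.5.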
# [11] = target: T3, Perilipin-3 (Homo sapiens) (UniProt O60664); assay: Binding affinity to PLIN3 at C39 residue in human MDA-MB-231 cells at 1 uM incubated for 3 hrs in presence of IAA by proteome-wide scale isoTOP ABPP method; type: cell-based; summary of the method: as §1
# T3 sequence (whole entry): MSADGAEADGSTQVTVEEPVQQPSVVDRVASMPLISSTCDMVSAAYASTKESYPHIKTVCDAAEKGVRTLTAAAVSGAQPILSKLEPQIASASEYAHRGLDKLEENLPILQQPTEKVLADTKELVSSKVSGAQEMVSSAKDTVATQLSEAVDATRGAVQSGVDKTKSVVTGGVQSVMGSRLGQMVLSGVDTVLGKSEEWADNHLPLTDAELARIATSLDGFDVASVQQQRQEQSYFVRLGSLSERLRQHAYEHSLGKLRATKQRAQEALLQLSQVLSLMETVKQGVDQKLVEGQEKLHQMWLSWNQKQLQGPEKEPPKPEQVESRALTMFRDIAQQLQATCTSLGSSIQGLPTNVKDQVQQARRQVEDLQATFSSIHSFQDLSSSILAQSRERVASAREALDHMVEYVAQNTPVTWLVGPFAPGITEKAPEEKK
# [12] = target: T3, Perilipin-3 (Homo sapiens); assay: Binding affinity to PLIN3 at C60 residue in human MDA-MB-231 cells at 1 uM incubated for 3 hrs in presence of IAA by proteome-wide scale isoTOP ABPP method; type: cell-based; summary of the method: as §1
# [13] = target: T4, Keap1/Nrf2 (Homo sapiens, UniProt Q14145); assay: Inhibition of human Keap1/PL-tagged human Nrf2 protein-protein interaction in human PathHunter U2OS Keap1-NRF2 Nuclear Translocation cells assessed as increase in Nrf2 translocation incubated for 3 hrs by luminescence based analysis; type: cell-based
# T4 sequence (Q16236 whole entry): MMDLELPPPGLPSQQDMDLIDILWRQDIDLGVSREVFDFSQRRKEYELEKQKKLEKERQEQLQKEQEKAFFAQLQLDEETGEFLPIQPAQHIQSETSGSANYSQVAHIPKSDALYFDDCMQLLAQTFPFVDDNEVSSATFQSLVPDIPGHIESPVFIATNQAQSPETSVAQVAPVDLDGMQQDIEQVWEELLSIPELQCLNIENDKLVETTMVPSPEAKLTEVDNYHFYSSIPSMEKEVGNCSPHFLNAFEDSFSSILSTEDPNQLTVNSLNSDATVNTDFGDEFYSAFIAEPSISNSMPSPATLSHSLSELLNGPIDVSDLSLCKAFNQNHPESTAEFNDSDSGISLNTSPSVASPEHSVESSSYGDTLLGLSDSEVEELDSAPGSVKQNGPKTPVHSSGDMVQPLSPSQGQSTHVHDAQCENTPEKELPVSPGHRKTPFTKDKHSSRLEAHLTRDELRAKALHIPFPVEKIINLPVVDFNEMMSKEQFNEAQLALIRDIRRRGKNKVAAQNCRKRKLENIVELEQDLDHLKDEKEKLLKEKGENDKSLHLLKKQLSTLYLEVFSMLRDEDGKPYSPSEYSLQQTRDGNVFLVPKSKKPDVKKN
# T4 sequence (Q14145 whole entry): as the sequence (Q14145 whole entry, the tested form may be a part) above
# [14] = target: T4, Keap1/Nrf2; assay: Inhibition of Keap1/Nrf2 protein-protein interaction in human HepG2 cells transfected with beta-lactamase under the control of ARE incubated for 16 hrs by ARE-reporter based FRET assay; type: cell-based
# [15] = in vitro; type: ADME, Microsome; conditions: human, pooled liver microsomes, time < 55 min, read-out: CLH
# [16] = in vitro; type: ADME, Microsome; conditions: mouse, pooled liver microsomes, time < 55 min, read-out: CLH
# [17] = in vitro; type: ADME, Microsome; conditions: rat, pooled liver microsomes, time < 55 min, read-out: CLH
# [18] = Apparent permeability across apical to basolateral side in human Caco-2 cells at 10 uM incubated for 120 mins by LC-MS/MS analysis
# [19] = Efflux ratio of apparent permeability across basolateral to apical over apical to basolateral side in human Caco-2 cells at 10 uM incubated for 120 mins by LC-MS/MS analysis; conditions: caco-2, 2 h
# [20] = Cmax in male db/db mouse at 100 mg/kg, po administered via gavage and measured after 30 mins; type: ADME, organism-based; conditions: in vivo, 0.5 h
# Summary of the method: (§2)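 Male db/db mice (8–10 weeks), fed, single oral gavage of 100 mg/kg; vehicle 1% hydroxyethyl cellulose, except one compound given in Phosal 50PG/ethanol/PEG400.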
# [21] = AUC in male db/db mouse at 100 mg/kg, po administered via gavage and measured after 24 hrs; type: ADME, organism-based; conditions: in vivo; summary of the method: as §2
# [22] = Genotoxicity in human TK6 cells assessed as clastogenicity at 10 uM measured after 4 to 24 hrs by DNA damage response assay; type: toxicity, cell-based; conditions: tk6, 10 µM, time 4-24 hrs
# [23] = Genotoxicity in […] assessed as clastogenicity at 10 uM measured after 4 to 24 hrs by DNA damage response assay; type: toxicity, cell-based; conditions: time 4-24 hrs
# [24] = system: Mus musculus; assay: Induction of NQO1 mRNA expression in C57BI6 mouse kidney at 10 mg/kg measured after 24 hrs; type: functional, organism-based
# [25] = system: Mus musculus; assay: Induction of NQO1 mRNA expression in Nrf2-/- mouse kidney at 10 mg/kg measured after 24 hrs; type: functional, organism-based
smiles,measurement,setting,value
CCS(=O)(=O)c1nc(S(=O)(=O)c2ccccc2Cl)c(N2CCN(C)C(=O)C2)s1,Activity,[1],199%
same,Activity,[2],379%
same,Activity,[3],Active
same,Activity,[4],inactive
same,Activity,[5],Not active; Compound Selectively Acts Through Keap1-Nrf2 Axis
same,Activity,[6],Active
same,Activity,[7],inactive
CN1CCN(c2sc(S(=O)(=O)C3CC3)nc2S(=O)(=O)c2ccccc2Cl)CC1=O,Activity,[1],149%
same,Activity,[2],164%
CCS(=O)(=O)c1nc(S(=O)(=O)c2ccccc2C#N)c(N2CCN(C)C(=O)C2)s1,Activity,[1],299%
same,Activity,[2],209%
CCS(=O)(=O)c1nc(S(=O)(=O)c2ccccc2Cl)c(N2CCN(C)C(=O)[C@H]2C)s1,Activity,[1],344%
same,Activity,[8],Active
same,Activity,[9],inactive
same,Activity,[10],Active
same,Activity,[11],Active
same,Activity,[12],Active
CCP1(=O)CCN(c2sc(S(=O)(=O)CC)nc2S(=O)(=O)c2cccc(Cl)c2Cl)CC1,EC50,[13],527 nM
same,EC50,[14],160 nM
same,"CLint scaled at 0.75 h, 0.1 µM",[15],2.6 mL/min/kg
same,"CLint scaled at 0.75 h, 0.1 µM",[16],52 mL/min/kg
same,"CLint scaled at 0.75 h, 0.1 µM",[17],62 mL/min/kg
same,"Papp A→B at 2 h, 10 µM",[18],3 ×10⁻⁶ cm/s
same,Ratio,[19],8.7
same,Cmax,[20],6.39 µM
same,AUC,[21],8.5 µM·h
same,Activity,[1],125%
same,Activity,[2],116%
same,Activity,[8],Active
same,Activity,[9],inactive
same,Activity,[22],Non-toxic
same,Activity,[23],Non-toxic
Cc1ccc(S(=O)(=O)c2nc(S(=O)(=O)c3ccccc3)sc2N2CCN(C)CC2)cc1,EC50,[13],338 nM
same,EC50,[14],115 nM
CC1(C)CC[C@]2(C(=O)O)CC[C@]3(C)[C@H](C(=O)C=C4[C@@]5(C)C=C(C#N)C(=O)C(C)(C)[C@@H]5CC[C@]43C)[C@@H]2C1,Activity,[24],Active
same,Activity,[25],inactive
CCS(=O)(=O)c1nc(S(=O)(=O)c2ccc(-c3cccn(C)c3=O)cc2)c(N2CCN(C)C(=O)C2)s1,EC50,[13],1490 nM
same,EC50,[14],516 nM
same,"CLint scaled at 0.75 h, 0.1 µM",[15],8.5 mL/min/kg
same,"CLint scaled at 0.75 h, 0.1 µM",[16],22 mL/min/kg
same,"Papp A→B at 2 h, 10 µM",[18],0.74 ×10⁻⁶ cm/s
same,Ratio,[19],46
C=Cc1nc(S(=O)(=O)c2ccccc2Cl)c(N2CCN(C)C(=O)C2)s1,Activity,[10],Active
Cc1ccc(S(=O)(=O)c2nc(S(=O)(=O)c3ccccc3)sc2N2CCOCC2)cc1,EC50,[13],270 nM
CCS(=O)(=O)c1nc(S(=O)(=O)c2ccccc2Cl)c(N2CCP(C)(=O)CC2)s1,EC50,[13],4210 nM
same,EC50,[14],946 nM
same,"CLint scaled at 0.75 h, 0.1 µM",[17],5.6 mL/min/kg
same,"Papp A→B at 2 h, 10 µM",[18],1.4 ×10⁻⁶ cm/s
same,Ratio,[19],4.5
CCS(=O)(=O)c1nc(S(=O)(=O)c2ccccc2C#N)c(N2CCN(C)C(=O)[C@H]2C)s1,Activity,[1],88%
same,Activity,[2],214%
same,Activity,[8],Active
same,Activity,[9],inactive
CCS(=O)(=O)c1nc(S(=O)(=O)c2ccccc2Cl)c(N2CC3(CC3)C2)s1,EC50,[13],> 32000 nM
same,EC50,[14],≥ 13000 nM
